Series [1] relates to Rattus norvegicus. Description: Antihypertensive activity in spontaneously hypertensive rat assessed as reduction in mean arterial pressure administered via oral gavage in […] measured up to 24 hrs by telemetry method. It is filed as functional. A digest of the protocol: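 Conscious spontaneously hypertensive rats, dosed orally. Blood pressure is monitored by telemetry for 24 h after each dose. Sequential escalating doses of 3, 10, 30 and 100 mg/kg are given at 24 h intervals. Efficacy is the peak percent fall in MAP from baseline. Duration is the vehicle-adjusted % change in AUC over 24 h. Statistics: two-way ANOVA with Bonferroni post hoc.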

The test system of series [2] is Rattus norvegicus. Description: Antihypertensive activity in spontaneously hypertensive rat assessed as reduction in mean arterial pressure administered via oral gavage in ascending cumulative doses […] measured up to 24 hrs in presence of NEP inhibitor candoxatril by telemetry method. The series is classed as functional.
The species named for series [3] is Homo sapiens. Description: Selectivity ratio of Ki for human AT2 receptor to Ki for human AT1 receptor.
The test system of series [4] is Rattus norvegicus. Description: In vivo inhibition of NEP in Sprague-Dawley rat assessed as potentiation of ANP-induced elevation of urinary cGMP level at 3 mg/kg, iv treated for 5 mins at 15 mins post 2 doses of angiotensin-2 treatment at 15 minutes apart followed by ANP treatment measured up to 60 mins by EIA relative to control. It is filed as functional. A digest of the protocol: (§1)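 Rat pharmacodynamic assay with intravenous dosing to exclude oral absorption. AT1 antagonism is read in the same animal as inhibition of the angiotensin-II-evoked pressor response. NEP inhibition is read as potentiation of ANP-induced elevation of urinary cGMP output, relative to vehicle.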

For series [5], the target named is T1, Type-1 angiotensin II receptor (Homo sapiens, UniProt P30556).
T1 sequence (P30556 whole entry): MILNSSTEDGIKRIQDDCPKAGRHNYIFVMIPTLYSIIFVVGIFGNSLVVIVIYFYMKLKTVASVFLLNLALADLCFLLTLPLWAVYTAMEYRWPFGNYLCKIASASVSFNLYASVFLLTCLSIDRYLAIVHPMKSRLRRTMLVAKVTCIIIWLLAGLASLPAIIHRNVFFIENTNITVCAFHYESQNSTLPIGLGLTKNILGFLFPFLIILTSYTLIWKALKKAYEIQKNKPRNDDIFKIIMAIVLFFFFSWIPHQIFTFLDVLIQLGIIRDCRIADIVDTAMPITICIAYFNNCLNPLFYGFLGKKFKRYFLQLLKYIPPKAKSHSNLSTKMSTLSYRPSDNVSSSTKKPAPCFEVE
Put plainly: Displacement of Europium-labeled angiotensin-2 from human AT1 receptor expressed in CHOK1 cell membranes after 120 mins by DELFIA.

Series [6] concerns Rattus norvegicus. Description: In vivo antagonist activity at AT1 receptor in Sprague-Dawley rat assessed as inhibition of angiotensin-2-induced pressor response at 3 mg/kg, iv treated for 5 mins at 15 mins post 2 doses of angiotensin-2 treatment at 15 minutes apart followed by ANP treatment and subsequent angiotensin-2 re-challenge after 60 mins relative to control. The series is classed as functional. A digest of the protocol: as §1

The test system of series [7] is Rattus norvegicus. Put plainly: Antihypertensive activity in DOCA salt-induced CD-1 rat model of hypertension assessed as reduction in blood pressure administered via oral gavage in ascending cumulative doses […] measured up to 24 hrs by telemetry method. The series is classed as functional. A digest of the protocol:
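Conscious DOCA-salt hypertensive rats, a low-renin model, dosed orally. Reduction in blood pressure is followed over time. ED10 is the dose giving an average 10% reduction in the 24 h average MAP.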

The species named for series [8] is Homo sapiens. Description: Selectivity ratio of IC50 for recombinant human ECE1 to IC50 for recombinant human NEP.
Series [9] deals with T2, Type-1 angiotensin II receptor (Homo sapiens) (UniProt P30556).
T2 sequence (whole entry): T1 sequence (P30556 whole entry)
Put plainly: Antagonist activity at AT1 receptor (unknown origin) by inositol phosphate accumulation assay relative to control. It is filed as functional.

Series [10] concerns the target Angiotensin-converting enzyme (Homo sapiens, UniProt P12821). Put plainly: Inhibition of recombinant human ACE using Mca-BK2 as substrate preincubated for 10 mins followed by fluorogenic substrate addition and measured after 20 mins by fluorescence assay.
The target in series [11] is T3, Type-2 angiotensin II receptor (Homo sapiens, UniProt P50052).
T3 sequence (P50052 whole entry): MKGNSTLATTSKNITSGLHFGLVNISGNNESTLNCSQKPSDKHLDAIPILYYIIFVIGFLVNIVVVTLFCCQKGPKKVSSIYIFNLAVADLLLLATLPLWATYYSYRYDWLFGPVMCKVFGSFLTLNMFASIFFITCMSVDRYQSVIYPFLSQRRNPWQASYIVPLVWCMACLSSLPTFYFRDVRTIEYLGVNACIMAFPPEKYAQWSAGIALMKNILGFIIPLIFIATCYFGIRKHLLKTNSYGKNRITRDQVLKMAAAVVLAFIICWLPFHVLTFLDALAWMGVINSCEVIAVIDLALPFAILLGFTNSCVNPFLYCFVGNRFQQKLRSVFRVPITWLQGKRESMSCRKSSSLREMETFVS
Put plainly: Displacement of Europium-labeled angiotensin-2 from human AT2 receptor expressed in CHOK1 cell membranes after 120 mins by DELFIA.

Series [12] addresses T4, Endothelin-converting enzyme 1 (Homo sapiens, UniProt P42892).
T4 sequence (P42892 whole entry): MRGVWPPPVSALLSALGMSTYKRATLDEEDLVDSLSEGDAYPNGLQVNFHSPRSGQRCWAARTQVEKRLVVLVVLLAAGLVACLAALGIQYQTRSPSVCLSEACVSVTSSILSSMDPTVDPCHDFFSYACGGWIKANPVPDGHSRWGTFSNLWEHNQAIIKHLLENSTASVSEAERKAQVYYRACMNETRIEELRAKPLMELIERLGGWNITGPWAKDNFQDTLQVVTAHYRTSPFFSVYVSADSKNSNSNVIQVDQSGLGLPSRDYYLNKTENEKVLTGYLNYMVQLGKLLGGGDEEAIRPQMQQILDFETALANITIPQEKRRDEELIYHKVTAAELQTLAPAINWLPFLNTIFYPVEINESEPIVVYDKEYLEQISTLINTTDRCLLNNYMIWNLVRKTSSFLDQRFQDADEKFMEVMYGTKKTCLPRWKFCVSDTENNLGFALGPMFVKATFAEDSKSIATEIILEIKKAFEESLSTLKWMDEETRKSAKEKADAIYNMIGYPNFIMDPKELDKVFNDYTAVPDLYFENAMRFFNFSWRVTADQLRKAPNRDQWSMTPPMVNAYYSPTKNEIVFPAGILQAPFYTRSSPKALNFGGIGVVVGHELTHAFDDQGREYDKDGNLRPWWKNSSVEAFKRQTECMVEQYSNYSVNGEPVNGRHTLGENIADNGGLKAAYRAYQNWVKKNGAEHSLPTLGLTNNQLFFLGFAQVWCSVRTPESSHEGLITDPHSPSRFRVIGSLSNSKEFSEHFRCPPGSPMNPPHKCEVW
Put plainly: Inhibition of recombinant human ECE1.

Series [13] concerns the target aminopeptidase P (Xaa-Pro aminopeptidase, Homo sapiens). Put plainly: Inhibition of APP (unknown origin).
In series [14] the test system is Rattus norvegicus. Put plainly: Induction of angioedema in normotensive rat assessed as increase in tracheal plasma extravasation by measuring Evans blue dye leakage into peritracheal tissue at 0.3 to 3 mg/kg, po. The series is classed as organism-based. The conditions noted are these: in vivo. A digest of the protocol: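 Rat tracheal plasma extravasation model adapted from Sulpizio et al., used as a surrogate for upper-airway angioedema. Normotensive rats are dosed orally. Read-out is Evans Blue dye leakage into peritracheal tissue, compared with vehicle.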

The next series addresses Neprilysin (Homo sapiens, UniProt P08473). Put plainly: Inhibition of NEP (unknown origin) preincubated for 10 mins followed by fluorogenic substrate addition and measured after 20 mins by fluorescence assay.

For orientation: Ki means a dissociation constant, usually derived from enzyme kinetics or from competition with a known ligand. As a reminder, the inhibition in vivo is the drop in the measured response relative to a control, in per cent. As a reminder, the IC50 is the concentration at which inhibition is half-maximal.

SMILES strings stand for the structures. Bounds are passed on as bounds.

Sequence of Angiotensin-converting enzyme (P12821 whole entry): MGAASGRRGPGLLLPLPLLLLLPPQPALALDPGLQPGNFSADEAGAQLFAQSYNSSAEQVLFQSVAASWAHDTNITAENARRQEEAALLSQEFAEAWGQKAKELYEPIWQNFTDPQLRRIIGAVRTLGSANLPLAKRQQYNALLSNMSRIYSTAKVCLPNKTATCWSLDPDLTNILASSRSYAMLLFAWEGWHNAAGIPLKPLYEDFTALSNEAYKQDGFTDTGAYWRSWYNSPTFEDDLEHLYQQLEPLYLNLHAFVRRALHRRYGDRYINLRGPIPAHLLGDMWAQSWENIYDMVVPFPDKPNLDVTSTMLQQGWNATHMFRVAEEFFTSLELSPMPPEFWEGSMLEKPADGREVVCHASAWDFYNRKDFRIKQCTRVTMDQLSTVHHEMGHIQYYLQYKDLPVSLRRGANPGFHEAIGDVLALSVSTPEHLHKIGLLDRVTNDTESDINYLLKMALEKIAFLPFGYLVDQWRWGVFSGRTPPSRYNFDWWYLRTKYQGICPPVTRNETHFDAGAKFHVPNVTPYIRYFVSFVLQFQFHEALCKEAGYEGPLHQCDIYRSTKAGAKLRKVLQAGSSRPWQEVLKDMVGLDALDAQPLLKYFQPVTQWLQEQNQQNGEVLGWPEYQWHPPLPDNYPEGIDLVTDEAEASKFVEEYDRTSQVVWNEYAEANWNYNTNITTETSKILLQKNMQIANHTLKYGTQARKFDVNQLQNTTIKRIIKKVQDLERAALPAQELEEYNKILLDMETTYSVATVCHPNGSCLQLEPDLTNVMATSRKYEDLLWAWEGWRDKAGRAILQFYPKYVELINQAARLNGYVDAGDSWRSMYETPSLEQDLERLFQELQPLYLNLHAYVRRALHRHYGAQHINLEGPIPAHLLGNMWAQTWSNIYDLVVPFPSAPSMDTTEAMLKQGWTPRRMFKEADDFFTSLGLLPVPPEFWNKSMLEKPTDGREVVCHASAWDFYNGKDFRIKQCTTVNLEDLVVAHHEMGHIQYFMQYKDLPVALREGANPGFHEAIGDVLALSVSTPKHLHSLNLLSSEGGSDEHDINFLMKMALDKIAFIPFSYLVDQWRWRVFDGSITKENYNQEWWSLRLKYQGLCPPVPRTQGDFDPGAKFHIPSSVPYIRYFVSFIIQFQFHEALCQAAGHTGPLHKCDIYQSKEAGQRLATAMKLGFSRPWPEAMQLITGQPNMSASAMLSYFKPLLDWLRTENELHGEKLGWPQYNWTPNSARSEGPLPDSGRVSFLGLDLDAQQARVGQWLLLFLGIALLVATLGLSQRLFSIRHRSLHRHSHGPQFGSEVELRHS
Sequence of Neprilysin (P08473 whole entry): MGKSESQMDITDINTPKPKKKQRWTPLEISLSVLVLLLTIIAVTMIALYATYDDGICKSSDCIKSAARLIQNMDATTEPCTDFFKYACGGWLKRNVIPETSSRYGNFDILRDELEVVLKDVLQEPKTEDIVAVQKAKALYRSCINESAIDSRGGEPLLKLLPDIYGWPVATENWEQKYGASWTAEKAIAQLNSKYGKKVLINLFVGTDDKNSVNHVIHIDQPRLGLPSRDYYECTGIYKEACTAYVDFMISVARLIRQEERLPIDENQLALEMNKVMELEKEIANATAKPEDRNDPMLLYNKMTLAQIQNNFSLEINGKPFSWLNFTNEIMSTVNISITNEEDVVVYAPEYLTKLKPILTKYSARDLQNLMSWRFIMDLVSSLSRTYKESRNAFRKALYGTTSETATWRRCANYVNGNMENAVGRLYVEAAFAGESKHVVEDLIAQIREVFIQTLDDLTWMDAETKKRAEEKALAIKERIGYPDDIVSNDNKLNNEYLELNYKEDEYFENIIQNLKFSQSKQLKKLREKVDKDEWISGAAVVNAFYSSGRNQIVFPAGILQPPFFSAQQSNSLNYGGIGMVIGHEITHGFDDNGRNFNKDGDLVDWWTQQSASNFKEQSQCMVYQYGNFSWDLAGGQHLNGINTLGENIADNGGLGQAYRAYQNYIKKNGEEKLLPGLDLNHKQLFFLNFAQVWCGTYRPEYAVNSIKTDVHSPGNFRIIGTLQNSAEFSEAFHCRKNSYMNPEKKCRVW

As to `CCCCC(=O)N(Cc1ccc(-c2ccccc2-c2nnn[nH]2)cc1)[C@H](C(=O)O)C(C)C`, the Activity result in the series with Rattus norvegicus [1] was “Dose-dependent effect”. Besides, the ED10 worked out at 17 mg/kg with Rattus norvegicus [1] and 15 mg/kg in the series with Rattus norvegicus [2].

As for `CCOc1nc(CC)c(CNC(=O)[C@@H](S)CC(C)C)n1Cc1ccc(-c2ccccc2C(=O)O)cc1F`, in the series listed under Homo sapiens [3], the Ratio Ki stood at 2000. In the series on Rattus norvegicus [4], the “fold change (FC)” value stood at 3.5. The Ki in series [5] was 1.26 nM; in [11] it was 2510 nM. Besides, in the series with Rattus norvegicus [6], the inhibition in vivo at 3 mg/kg is 76%. For the same compound, the Activity entry in the series with Rattus norvegicus [7] and in the series on Rattus norvegicus [1] was “Dose-dependent effect” each time. For the same compound, the ED10 with Rattus norvegicus [7] was determined as 44 mg/kg; in the series on Rattus norvegicus [1], 13 mg/kg. The Ratio IC50 in the series listed under Homo sapiens [8] was 120. The % IP accumulation in series [9] was under 5%. The IC50 was over 10000 nM in series [10], 79.4 nM in series [12] and over 10 µM in series [13].

With `O=C(N[C@H]1CCS[C@H]2CCC[C@@H](C(=O)O)N2C1=O)[C@@H](S)Cc1ccccc1` [OMAPATRILAT], the Activity result is “Non-Toxic” in the series with Rattus norvegicus [14] and “Dose-dependent effect” in the series with Rattus norvegicus [1]. The “fold change (FC)” value with Rattus norvegicus [4] came to 5.3. Moreover, in series [5], the Ki is over 10000 nM. Moreover, the values for the IC50 (at Neprilysin; in series [10]) were 0.2 nM and 0.1 nM, respectively. Also, the figures for the ED10 in the series with Rattus norvegicus [7] and in the series on Rattus norvegicus [1] were 66 mg/kg and 15 mg/kg, respectively.

For the origin of these results see ChEMBL document CHEMBL4308919, “Discovery of TD-0212, an Orally Active Dual Pharmacology AT1 Antagonist and Neprilysin Inhibitor (ARNI)” (ACS Med Chem Lett, 2019).
